Compounds with a hit are over-represented: about 1.8% of the library has one in this group of screens.
iPSC survival up = increases survival of single human iPS cells; survival enhancement, % at 20 µM; 0.044% of 360,000 active; hiPSC single-cell survival, ATPlite luminescence; 100% = ROCK inhibitor wells, 0% = DMSO; AID 602274; in the data active = survival enhancement above about 18%;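 note: cells exposed to compounds for 16 hours before the ATP read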
beta cell repl = MIN6 beta-cell proliferation induction; 0.29% of 330,000 active; MIN6 cells proliferation, ATPlite luminescence, 48 h; cells starved in 0.2% serum; 100% = growth in 10% serum; proliferation, % at 10 µM;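 active = compounds whose signal lies at least 3.5 SD above the mean of all wells on their plate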;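 note: 0% = DMSO-treated cells in low-serum medium and 100% = 10% serum control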
FLuc act counter = firefly luciferase counter-screen for stimulation assays; ATPlite luciferase biochemical, luminescence, 10 min; 0 = ATP-free wells, 1 = DMSO control; activation factor at 10 µM; 200,000 tested, under 10 active; AID 1027;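 active = luciferase activation factor, scaled between plate controls, of at least 2 with compound at 10 µM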
Target sequence (P08659 whole entry, looked up): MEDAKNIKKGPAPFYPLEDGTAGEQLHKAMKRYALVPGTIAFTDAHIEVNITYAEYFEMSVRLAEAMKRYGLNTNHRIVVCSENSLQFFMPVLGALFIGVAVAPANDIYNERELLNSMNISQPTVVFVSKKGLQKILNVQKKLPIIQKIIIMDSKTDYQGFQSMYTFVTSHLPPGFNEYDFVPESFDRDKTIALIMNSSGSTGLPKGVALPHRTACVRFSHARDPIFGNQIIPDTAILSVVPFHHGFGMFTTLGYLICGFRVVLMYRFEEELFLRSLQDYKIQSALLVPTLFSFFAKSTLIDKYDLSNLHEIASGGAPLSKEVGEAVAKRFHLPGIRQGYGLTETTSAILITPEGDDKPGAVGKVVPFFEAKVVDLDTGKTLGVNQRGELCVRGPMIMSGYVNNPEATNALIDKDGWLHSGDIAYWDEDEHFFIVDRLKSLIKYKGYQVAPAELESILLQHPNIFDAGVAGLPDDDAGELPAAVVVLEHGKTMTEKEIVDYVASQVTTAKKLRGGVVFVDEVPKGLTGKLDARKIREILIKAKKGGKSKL
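System: Luciferase/luciferin detection reagent, cell-free biochemical luciferase assay | Medium: PBS buffer for ATP | Dosing: Test compounds dosed from 2 mM stocks in 100% DMSO | Timing: 10 min at ambient temperature | Signal: Luminescence measurement of luciferase light output | Evaluation: Luciferase activation, seen as luminescence increase over controls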
PPC-1+TRAIL kill = kills PPC-1 cancer cells in the presence of TRAIL. PPC-1 cells + TRAIL, ATPLite viability luminescence. 0.41% of 220,000 active. AID 1443. cell killing (% activity), % at 4 µM or 5 µM;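 active = cell killing above 50% in the first pass at 4 µM, then a duplicate retest at 5 µM averaging 50% or more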;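 note: plate controls were cells with TRAIL plus DMSO for no effect and medium-only wells lacking cells for full effect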
C8 TRAIL sens = caspase-8 TRAIL sensitization | NB7+C8 cells + TRAIL, ATPlite viability luminescence | inhibition (viability loss, TRAIL sensitization), % at 10 µM | 1% of 360,000 active | AID 624354;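 active = compounds causing at least 50% loss of cell viability in the single-dose screen, relative to plate controls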
FLuc inhib CS = Photinus pyralis luciferase inhibition counter-screen; P08659; ATPLite firefly luciferase biochemical luminescence, 10 min; inhibition, % at 10 µM; 1.5% of 200,000 active; AID 1006;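 active = inhibition above about 50% when tested at 10 µM, limit read from the data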
Starred values were filed as active, the others as inactive; . = no result given.

SMILES	iPSC survival up	beta cell repl	FLuc act counter	PPC-1+TRAIL kill	C8 TRAIL sens	FLuc inhib CS
CC1(C)Cc2c(sc(NC(=O)c3ccccc3)c2C(=O)O)CO1	3.4	-3.3	0.4	18.9	25.2	58.9*
Cc1ccc(C)c(C(=O)OCC(=O)N(C)c2ccccc2)c1	-0.4	-4.5	.	.	-12.8	.
CN(Cc1nc2ccccc2c(=O)[nH]1)C(=O)c1cc(-c2ccc(Br)cc2)nc2ccccc12	0.1	.	.	.	14.3	.
COCOCCn1cc(CN2CCS(=O)(=O)N(Cc3ccc(-c4cccc(N(C)C)c4)cc3)C(C(C)C)C2=O)nn1 (centres undefined)	-1.1	.	.	.	0.2	.
Cc1nc(CC(=O)NNS(=O)(=O)c2cccc(Cl)c2Cl)cs1	2.3	6.7	.	.	-8.2	.
CCCCS(=O)(=O)N1CCCC(C(=O)Oc2ccc(Cl)cc2)C1 (centres undefined)	0.0	-2.0	.	.	4.0	.
O=C(CSc1nc2nn(-c3ccccc3)c(=O)c-2c2n1CCCCC2)c1ccc(OC(F)F)cc1	-0.3	-0.1	.	.	-0.8	.
O=C(Nc1ccccc1Cl)Nc1ccnn1C1CCN(C(=O)C2CCOC2)CC1 (centres undefined)	-2.1	.	.	.	-10.8	.
O=C(CC1(O)C(=O)N(Cc2cccc3ccccc23)c2ccccc21)c1cccnc1 (centres undefined)	-3.7	-5.9	0.3	1.5	20.7	68.8*
COc1ccc(NC(=O)Nc2cc(C)ccn2)cc1	-0.6	.	.	.	58.9*	.
CCc1ccc(NC2=CC(=O)C(=O)c3ccccc32)cc1	-0.3	-7.3	.	.	93.2*	.
Cc1[nH]nc(C(F)(F)F)c1N=NN1CCOCC1	-3.8	.	.	.	77.6*	.
COc1ccccc1Nc1nc(N)nc(CCl)n1	-0.4	-5.4	.	25.6	91.8*	.
COC(=O)C[C@H]1C[C@H]2c3cc(NC(=O)CC4CC4)ccc3O[C@H]2[C@H](CO)O1	-2.8	.	.	.	0.0	.
CC(Sc1nc(N)cc(=O)[nH]1)C(=O)Nc1nc2c(s1)CCCC2 (centres undefined)	3.2	0.0	.	.	8.1	.
COc1ccc(-c2cc(C(=O)N3CCN(c4ncccn4)CC3)c3ccccc3n2)cc1OC	-0.6	-5.3	.	.	-4.4	.
O=c1c2ccccc2nc(N/N=C/c2c(O)ccc3ccccc23)n1O	1.0	-6.0	0.1	20.7	70.7*	87.9*
O=C(/C=C/Nc1ccc(F)cc1)c1cccs1	-4.9	-3.7	.	.	61.4*	.
COc1cc(N(C)C)ccc1C=c1c2ccccc2n2c1cc(-c1ccccc1)[n+]2C	-3.0	.	.	.	54.0*	.
Cc1ccc(NC(=O)c2ccc3c(c2)OCCO3)nc1	-0.7	-6.9	.	.	74.3*	.
Cc1ccc(-n2[nH]c(=O)c3cccnc32)cc1	2.6	-1.8	1	14.3	9.0	-3.8
COc1cc(/C=N/Nc2ccccn2)cc(OC)c1O	-2.5	-0.2	0.2	39.9	13.1	78.5*
COc1ccc(/C=N/Nc2cc(C)nc3ccccc23)cc1	-0.9	-5.1	.	.	20.5	.
O=C1Nc2ccccc2N(C(=O)c2ccc3ccccc3c2)C1c1nc2ccccc2[nH]1 (centres undefined)	-1.4	.	.	.	58.2*	.
C(=N\Nc1nc2ccccc2[nH]1)/C1CCCCC1	-0.4	-4.8	0.3	20.5	9.0	74.0*
SMILES	iPSC survival up	beta cell repl	FLuc act counter	PPC-1+TRAIL kill	C8 TRAIL sens	FLuc inhib CS
COc1ccc(NC(=O)CSc2nc3ccc(Nc4nc(N5CCOCC5)nc(N5CCOCC5)n4)cc3s2)cc1	-0.4	-1.8	.	.	22.8	.
CC1(C(=O)N2CCN(C(=O)c3ccco3)CC2)CC1(Br)Br (centres undefined)	-0.4	0.7	.	.	-1.6	.
CCOC(=O)CN1CC(C)(C)N(CC(=O)OCC)CC1(C)C	-2.2	.	.	.	9.6	.
O=C(Cn1cnc2ccccc2c1=O)N1CCN(S(=O)(=O)c2ccc(F)cc2)CC1	-0.6	3.6	.	.	-15.3	.
COc1cccc(/C=N/Nc2ccc(C(=O)O)cc2)c1O	-1.9	0.9	0.2	18.1	55.9*	83.4*
CC1CN/C(=C\C(=O)c2ccccc2)C(=O)N1 (centres undefined)	-3.9	-1.3	0.8	24.1	1.6	20.5
CSc1ccc(CN2CCC2(C)C(=O)NC2CCc3ccccc32)cc1 (centres undefined)	5.9	.	.	.	7.1	.
O=C(NC1(C(=O)O)CCCC1)c1ccccc1	3.5	.	.	.	-8.0	.
COc1ccccc1/C=N/OC(=O)c1ccc(F)cc1	1.5	-3.1	0.3	15.5	-9.6	73.8*
O=C(CCN1C(=O)C2CC=CCC2C1=O)Nc1cc(C(F)(F)F)ccc1N1CCCC1 (centres undefined)	-0.3	0.7	.	.	-6.1	.
CCN=C1NN=C(c2ccc(C)cc2)CS1	-2.8	-3.5	0.4	-7.1	6.8	63.5*

Assay outcomes from PubChem BioAssay.
